According to ChEMBL document CHEMBL6134784, “Furoxan-piplartine hybrids as effective NO donors and ROS inducers in PC3 cancer cells: design, synthesis, and biological evaluation” (RSC Med Chem, 2024):
Calls of active or inactive are those of the source. The calls are words filed in the database; no cut-off is given here.

Assays:
[1] = test system: MCF7; assay: Cytotoxicity against human MCF7 cells assessed as reduction in cell viability measured after 48 hrs by CCK-8 assay; type: functional, cell-based; settings: MCF7, 48 h
Method in brief: (§1)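 CCK-8 viability: cells grown in RPMI-1640 with 10% FBS, 1×10^4 per well, attached 24 h, then medium replaced with fresh medium containing a range of compound concentrations for 48 h at 37 °C, 5% CO2. CCK-8 added 3 h, absorbance 450 nm; vehicle control set as 100%. IC50 by nonlinear regression, mean ± SD, at least two experiments in triplicate.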

[2] = Cytotoxicity against human MCF-10A cells assessed as reduction in cell viability measured after 48 hrs by CCK-8 assay; type: toxicity, cell-based; method in brief: as §1
[3] = test system: PC-3; assay: Cytotoxicity against human PC-3 cells assessed as reduction in cell viability measured after 48 hrs by CCK-8 assay; type: functional, cell-based; settings: PC-3, 48 h; method in brief: as §1
[4] = Cytotoxicity against human PNT2 cells assessed as reduction in cell viability measured after 48 hrs by CCK-8 assay; type: toxicity, cell-based; method in brief: as §1
[5] = test system: OVCAR-3; assay: Cytotoxicity against human OVCAR-3 cells assessed as reduction in cell viability measured after 48 hrs by CCK-8 assay; type: functional, cell-based; settings: OVCAR-3, 48 h; method in brief: as §1
[6] = Selectivity index, ratio of IC50 for cytotoxicity against human MCF-10A cells to IC50 for cytotoxicity against human MCF7 cells; type: toxicity, cell-based; settings: MCF-10A cells versus MCF7 cells, read-out: Ratio IC50
Method in brief: (§2)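 CCK-8 was added for 3 h and A450 read, with vehicle set as 100% viability. IC50 was fitted by nonlinear regression from ≥2 experiments in triplicate. SI = normal-cell IC50 divided by the matched cancer-cell IC50.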

[7] = Selectivity index, ratio of IC50 for cytotoxicity against human PNT2 cells to IC50 for cytotoxicity against human PC-3 cells; type: toxicity, cell-based; settings: PNT2 cells versus PC-3 cells, read-out: Ratio IC50; method in brief: as §2
[8] = test system: PC-3; assay: Induction of nitric oxide production in human PC-3 cells assessed as nitrite level at 100 uM measured after 12 to 48 hrs by Griess assay; type: functional; settings: time 12-48 hrs
Method in brief: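 PC3 cells were seeded at 1×10^4 per well and grown 24 h, then moved to serum-free RPMI with 100 μM compound for 12, 24 or 48 h at 37 °C. Supernatant was mixed with 1% sulfanilamide in 2.5% H3PO4 (10 min, dark), then 0.1% NED (10 min, 37 °C), and A540 was read. Nitrite was calculated from a NaNO2 curve (0–100 μM). Controls were DMSO and SNP 100 μM. Data from ≥3 independent experiments in triplicate, mean ± SD.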

[9] = test system: PC-3; assay: Cytotoxicity against human PC-3 cells assessed as reduction in cell viability at 0.24 uM measured after 24 hrs by SRB assay; type: functional, cell-based
Method in brief: (§3)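 SRB assay: PC3 seeded 1×10^4 per well, after 24 h exposed 24 h at 37 °C, 5% CO2 with or without 1 mM N-acetyl-L-cysteine; vehicle 0.1% DMSO. Fixed with 15% TCA at 4 °C for 1 h, dried, stained 0.4% sulforhodamine B, dye solubilized in 10 mM Tris, absorbance 540 nm; ANOVA/Tukey.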

[10] = test system: PC-3; assay: Cytotoxicity against human PC-3 cells assessed as reduction in cell viability at 0.24 uM measured after 24 hrs in presence of antioxidant N-acetyl-L-cysteine by SRB assay; type: functional, cell-based; method in brief: as §3
[11] = test system: PC-3; assay: Cytotoxicity against human PC-3 cells assessed as reduction in cell viability at 0.05 uM measured after 24 hrs by SRB assay; type: functional, cell-based; method in brief: as §3
[12] = test system: PC-3; assay: Cytotoxicity against human PC-3 cells assessed as reduction in cell viability at 0.05 uM measured after 24 hrs in presence of antioxidant N-acetyl-L-cysteine by SRB assay; type: functional, cell-based; method in brief: as §3

Structure (SMILES)	IC50 [1]	IC50 at 48 h [2]	IC50 [3]	IC50 at 48 h [4]	IC50 [5]	selectivity ratio [6]	selectivity ratio [7]	Activity [8]	Activity [9]	Activity [10]	Activity [11]	Activity [12]
O=S(=O)(c1ccccc1)c1c(OCCCO)no[n+]1[O-]	2.1 µM	1.8 µM	7.2 µM	1.9 µM	3.3 µM	0.9	0.3	3.2 µM	Active	inactive		
COc1cc(/C=C/C(=O)N2CCC=CC2=O)cc(OC)c1OCCCCCCOc1no[n+]([O-])c1S(=O)(=O)c1ccccc1	1.1 µM	3.6 µM	0.13 µM	3.3 µM	0.3 µM	3.1	26.2	23.5 µM				
COc1cc(/C=C/C(=O)N2CCC=CC2=O)cc(OC)c1OC [PIPLARTINE]	5.4 µM	5.3 µM	5.6 µM	8.5 µM	3.5 µM	1	1.5					
O=S(=O)(c1ccccc1)c1c(OCCCCCCO)no[n+]1[O-]	2 µM	1.7 µM	3.8 µM	12.9 µM	2.2 µM	0.9	3.4	3.2 µM				
O=S(=O)(c1ccccc1)c1c(OCCCCCCCCCCCCO)no[n+]1[O-]	4.3 µM	14.8 µM	0.13 µM	17.6 µM	0.04 µM	3.4	137	3.2 µM			Active	inactive
